The values below come from PMC6410374 (Biomaterials science, 2019).

For one data set, the system named is IgG^800. Put plainly: In vivo IgG^800 retention in mouse footpads. On the set-up: species or system C57BL/6 mice. In a few lines:
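Female C57BL/6 mice, 8–12 weeks old, under isoflurane (5% induction, 3% maintenance). Fluorescent IgG800 premixed with peptide coacervate or EAK was injected subcutaneously into one footpad (28G needle) without hair removal. Imaged before injection and every two days with near-infrared imaging at 255 μm resolution. Injection-site ROI was normalized to a non-injected background ROI; the 5-min signal was set as 100% (0.065 μg/μl). Ex vivo scans were taken at 800 channel.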

Data set [1] in a line: Congo red absorbance / fibrillization. The format is physicochemical. The note with it: EAK: upon exposure to high ionic strengths. In a few lines: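 Congo red (1×, diluted from 10X stock in PBS) incubated with peptide for at least 1 h. Absorbance scanned across 400–600 nm on a microplate reader with 0 ms settle time. Peak position and shift read from spectra, with repeat scans over time.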

Data set [2] addresses fluorescein-labeled rabbit polyclonal IgG (Oryctolagus cuniculus, UniProt P01870). Put plainly: Microplate-based titration of IgG against Z15_EAK/EAK coacervate. The format is binding. The note with it: constant concentration of EAK; data not shown.
In the next data set the test system is humans. As to conditions: very low doses; idiosyncratic thrombocytopenia purpura; ref [13]; cited from earlier work.
Data set [3] has as its system CD8 T cells from humans exposed to the human polyomavirus 2 protein. The note with it: T cells of patients exposed to the virus; HLA-A*0201; ref [35]; cited from earlier work.
The next data set addresses IgG. The note with it: read-out: binding constant for IgG; ref [20]; cited from earlier work.

Sequence of fluorescein-labeled rabbit polyclonal IgG (P01870 101-323 limits assumed): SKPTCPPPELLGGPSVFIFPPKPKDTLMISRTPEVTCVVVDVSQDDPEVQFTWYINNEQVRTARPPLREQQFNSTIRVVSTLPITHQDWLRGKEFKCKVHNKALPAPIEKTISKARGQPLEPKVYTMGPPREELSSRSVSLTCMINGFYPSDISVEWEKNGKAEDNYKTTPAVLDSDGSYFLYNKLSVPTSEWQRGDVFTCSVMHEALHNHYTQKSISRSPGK

In the case of AEAEAKAKAEAEAKAK, in the data set on IgG^800 (after 4 days, 5 min signal = 100%), the “IgG^800 retained in footpad” value amounted to 8%. The “antibody in draining lymph node” value with IgG^800 (footpad injection, day 28) was “found in the draining lymph node”. For the same substance, the fibril formation kinetics entry in data set [1] is “almost instantaneously”. Besides, the “affinity constants of IgG titrated against EAK” value in data set [2] is on record as “ambiguous affinity constants”. As for “PRTX-100: Highly purified SpA developed as a therapeutic for idiosyncratic thrombocytopenia purpura”, in the data set on humans, the “safety in phase-I clinical trials” value is “safe”. On to RIPLPNLNEDLTCGN, for which, in data set [3], the “T cell recall in vitro” value is “recalled in vitro”. On to “SpA: 42-kDa protein consisting of five homologous Fc-binding domains (E, D, A, B and C)”, for which the Kd on IgG was about 20 nM.
